Screening data from PubChem.
A selection: hits, their analogues and other compounds. The true share with any hit is near 4%.
CHO parental Ca: signal in parental CHO cells, OX1R antagonist counter-screen; parental CHO-K1, ATP-induced calcium, Fluo-8 fluorescence; inhibition, % at 5.6 µM; 330,000 tested, 0.63% active; AID 463079;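 active = inhibition above that plate's mean sample inhibition plus 3 SD, cut at about 26% in these data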;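 note: 0% = ATP-challenged DMSO wells and 100% = DMSO wells without ATP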
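Material: Parental CHO cells | Reagent: ATP | Compound dosing: Single nominal dose of 5.6 µM per compound | Detection: Intracellular calcium via Fluo-8 no-wash fluorescent dye | Read-out: % inhibition of ATP-induced calcium mobilization | Benchmarks: Low control ATP plus DMSO, high control DMSO only | Replicates: Singlicate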
TAAR1 antagonist: human TAAR1 antagonism. Q96RJ0. 360,000 tested, 1.5% active. CHO RD-HGA16 TAAR1, Fluo-8 calcium fluorescence, antagonist. inhibition, % at 3 µM;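 active = inhibition above a per-plate cutoff, the mean inhibition of test compounds on that plate plus 3 SD, cut at about 49% in these data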;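 note: 0% = DMSO plus EC80 beta-PEA response and 100% = DMSO alone without agonist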
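Material: CHO RD-HGA16 cells bearing hTAAR1; compound dosing: one-point dosing, 3 µM nominal final; schedule: dye loading 75 min at 37 °C, then 30 min room temperature; measured by: calcium fluorescence with Fluo-8; control set: vehicle and agonist controls; replication: n of 1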
OX1R antag-1: antagonists of human orexin 1 receptor (OX1R); 330,000 tested, 1.8% active; OX1R-expressing cells, FRET antagonist read-out; O43613; inhibition, % at 6.6 µM; in the data active = inhibition mostly above about 38%, no sharp cut-off; inactive = mostly below about 40%;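 note: 0% = agonist challenge alone and 100% = reference antagonist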
Target sequence (O43613 whole entry, looked up): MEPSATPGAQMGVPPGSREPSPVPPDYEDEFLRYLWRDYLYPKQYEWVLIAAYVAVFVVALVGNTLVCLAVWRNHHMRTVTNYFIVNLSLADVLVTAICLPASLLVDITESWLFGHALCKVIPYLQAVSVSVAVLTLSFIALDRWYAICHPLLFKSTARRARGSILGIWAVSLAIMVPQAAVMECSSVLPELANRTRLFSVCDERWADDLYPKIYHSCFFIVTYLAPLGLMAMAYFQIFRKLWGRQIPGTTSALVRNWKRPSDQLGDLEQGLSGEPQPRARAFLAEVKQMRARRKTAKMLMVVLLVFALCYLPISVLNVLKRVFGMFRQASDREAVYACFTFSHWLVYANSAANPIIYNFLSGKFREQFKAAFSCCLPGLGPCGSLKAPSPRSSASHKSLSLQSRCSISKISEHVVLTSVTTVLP
OX1R antag-2: antagonists of human orexin 1 receptor | inhibition, % at 5 µM | 330,000 tested, 0.43% active | CHO/OX1R cells, Fluo-8 calcium fluorescence, orexin A | O43613 | AID 434989;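 active = inhibition above its plate's threshold, mean inhibition of all tested compounds on the plate plus 3 SD, cut at about 37% in these data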;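 note: 0% = orexin A challenge wells and 100% = SB-334867-A antagonist wells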
TAAR1 ag: agonists of human TAAR1; Q96RJ0; 360,000 tested, 0.99% active; CHO RD-HGA16 TAAR1, Fluo-8 calcium fluorescence; vehicle wells 0%, saturating PEA agonist 100%; activation, % at 3 µM;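 active = activation above the mean activation of all test compounds in the run plus 3 SD, cut at about 38% in these data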
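Repeats: no replicates (n 1) | Material: CHO-derived RD-HGA16 cells with stable Gα16 and human TAAR1 | Technique: Kinetic Fluo-8 calcium fluorescence | Schedule: 17-24 h seeding, 75 min 37 °C dye, 30 min RT | Evaluation: % activation from peak over basal fluorescence ratio, DMSO-to-PEA scaled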
The depositor's hits bear a star; . = not tested or not shown.

SMILES | CHO parental Ca | TAAR1 antagonist | OX1R antag-1 | OX1R antag-2 | TAAR1 ag
Clc1nc(Nc2ccc(N3CCOCC3)cc2)c2ccccc2n1 | -9.1 | -8.5 | 70.0* | -3.8 | 2.1
O=C(N/N=C/C(Br)=C\c1ccccc1)c1cccs1 | -9.9 | 10.4 | 39.6* | -6.5 | 3.4
CSCC(=O)NC1CCCc2c1cnn2-c1cc(F)cc(F)c1 (stereo not drawn) | . | -27.1 | . | . | 1.3
CN(C)c1ccc(N=Nc2ccccc2C(=O)OCC(=O)N2CCCCCC2)cc1 | 29.2* | 38.1 | 6.4 | -13.6 | 5.4
COc1ccc(NC(=O)Cc2ccccc2)cn1 | -4.4 | -28.6 | 3.9 | -3.9 | 3.6
Cc1cc(C(=O)N/N=C/c2cc(Cl)cc([N+](=O)[O-])c2O)n[nH]1 | -2.0 | -16.9 | 66.4* | -17.3 | 1.2
O=C(COC(=O)c1ccc(F)c(S(=O)(=O)N2CCOCC2)c1)NCc1ccc(Cl)cc1 | -13.0 | -2.2 | 7.9 | -15.4 | 3.3
Cc1cccc(NC(=O)N2CCC(C(=O)c3ccc(F)cc3)CC2)c1 | -11.3 | 16.9 | 4.2 | -4.8 | 1.6
COc1cc(OC)cc(C(=O)NCCNc2nc3cc(C)cc(C)c3cc2C#N)c1 | -24.2 | 4.2 | 53.1* | 2.9 | -1.6
CCOC(=O)C1CCN(Cc2nc3ccc([N+](=O)[O-])cc3c(=O)n2-c2ccc(OC)cc2OC)CC1 | -21.9 | -18.2 | 27.9 | -34.9 | -0.4
COc1cccc(-c2nn3c(-c4cccc(C)c4)nnc3s2)c1 | -28.7 | 13.8 | 57.3* | -4.5 | -0.6
CC(C)N(C(=S)Nc1cccc(C(F)(F)F)c1)C(C)c1ccccn1 (stereo not drawn) | 6.1 | 7.0 | 12.8 | -3.1 | 6.5
CN(CC(=O)Nc1cccc(F)c1)CC(=O)Nc1cccc(S(=O)(=O)N(C)c2ccccc2)c1 | . | 62.8* | . | . | 26.1
O=C1C=C(NCCN2CCOCC2)C(=O)c2cnccc21 | -3.7 | . | 114.7* | 0.8 | .
Cc1nc2ccc(NC(=O)c3ccc4ccccc4n3)cc2s1 | -16.9 | 7.2 | 65.4* | 0.3 | -0.2
O=[N+]([O-])c1ccc(S(=O)(=O)Nc2ccncc2)cc1 | 15.2 | -13.3 | 24.5 | -0.7 | 7.7
COCCCNC(=O)c1oc2ccc(S(=O)(=O)N3CCOCC3)cc2c1C | 4.7 | 5.7 | 2.9 | 3.4 | 6.8
O=S(=O)(NCCOCC(F)(F)F)c1ccc2oc3ccccc3c2c1 | 59.0* | 8.8 | 66.3 | 56.3* | 2.7
CC(C)(C)C1=CC(CC(N)=O)(C(C)(C)C)OC1=O (stereo not drawn) | . | -22.7 | . | . | 2.4
COc1cc(NC(=O)CCl)ccc(=O)c1 | . | -6.3 | . | . | 1.4
CCOc1ccc(N2CC(C(=O)Nc3cc(S(=O)(=O)N4CCCCC4)ccc3C)CC2=O)cc1 (stereo not drawn) | -14.8 | 2.0 | 3.4 | -12.9 | 3.1
Cc1onc(-c2ccccc2)c1C(=O)NC(=S)NNC(=O)c1ccncc1 | -7.4 | -1.6 | 10.2 | 8.4 | -0.2
CCOc1cc(CNCCSc2nnnn2C)cc(Br)c1OCc1ccccc1 | 65.8* | 12.5 | 10.6 | 51.1* | 17.0
O=C(CSc1nnc2scc(-c3ccccc3)n12)Nc1nsc(-c2ccccc2)n1 | -26.9 | . | 72.6* | 9.2 | .
N#CCCC(CCC#N)(CCC#N)c1cc[n+](CCc2ccccn2)cc1 | -9.6 | 2.4 | 12.8 | -14.3 | 10.5
SMILES | CHO parental Ca | TAAR1 antagonist | OX1R antag-1 | OX1R antag-2 | TAAR1 ag
CCC(C)(C)c1ccc(OCC(=O)Nc2ccncc2)cc1 | 75.6* | 44.0 | 17.9 | 78.1* | 11.4
COc1ccc(/C=N/NC(=O)c2cc(-c3cccn3C)n[nH]2)cc1OC | -5.7 | -12.7 | 24.2 | -10.2 | 5.0
CCCN(CC(=O)Nc1ccccc1OC)C(=O)c1ccc2[nH]c3c(c2c1)CC(C)CC3 (stereo not drawn) | -5.1 | 51.4* | 6.8 | 16.0 | 15.4
O=C(Nc1ccc([N+](=O)[O-])cn1)c1ccc(Br)o1 | -9.8 | -17.1 | 64.1* | -4.9 | -0.4
CCCCCCCCN1C(=O)[C@@H](CC(=O)N2CCSCC2)C[C@@]2(C(=O)OC)C1=C[C@H](C1CCCC1)O[C@@H]2C | . | -30.3 | . | . | -0.4
CC#CC(=O)N1CCC(C(=O)Nc2ccc(Oc3ccccc3)nc2)CC1 | 3.6 | -16.1 | 11.6 | -15.7 | 1.7
O=Cc1c(-c2ccccc2)cc2oc3ccccc3cc1-2 | -12.9 | . | -3.0 | -26.3 | .
Cc1c(C(=O)O)nn(-c2cccc(C(F)(F)F)c2)c(=O)c1C#N | -0.1 | -19.7 | 38.4 | -12.7 | 0.2
Cc1ccc(NC(=O)C2C(c3ccccc3)C2(Cl)Cl)c(C)c1 (stereo not drawn) | 6.9 | -20.1 | 76.8* | 9.7 | -3.6
